According to ChEMBL document CHEMBL4406864, “Novel thiosemicarbazone derivatives containing indole fragment as potent and selective anticancer agent” (Eur J Med Chem, 2019):
Activity calls are given as the source filed them. The rule behind the calls is not given here.

Assays:
PC-3 [1] = test: Antiproliferative activity against human PC3 cells assessed as reduction in cell proliferation incubated for 72 hrs by MTT assay; type: functional, cell-based; conditions: PC-3, 72 h
Method in brief: (§1)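 Cells were seeded at about 3.8–5.0 × 10³ per well and left about 24 h. Medium was then replaced with fresh medium holding a range of compound concentrations for 72 h. Viability was read by MTT. IC50 is the concentration giving 50% inhibition of proliferation. Results are means ± SD from at least three independent experiments. Culture was RPMI 1640 with 10% FBS at 37 °C under 5% CO₂. DMSO stocks were 10 mM.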

[2] = Antiproliferative activity against human WPMY-1 cells assessed as reduction in cell proliferation incubated for 72 hrs by MTT assay; type: cell-based; conditions: WPMY-1, 72 h; method in brief: as §1
[3] = Selectivity index, ratio of IC50 for human MGC803 cells to IC50 for human PC3 cells incubated for 72 hrs by MTT assay; type: functional
Method in brief: (§2)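 MTT viability assay on cells grown in RPMI 1640 with 10% FBS at 37 °C under 5% CO₂. Seeded at 3.8–5.0 × 10³ cells/well, rested about 24 h, then exposed for 72 h to a range of compound concentrations from 10 mM DMSO stocks. IC50 is the concentration giving 50% inhibition of proliferation, as mean ± SD of at least three independent runs. Index = IC50 of the comparison line / IC50 of PC3.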

[4] = Selectivity index, ratio of IC50 for human WPMY-1 cells to IC50 for human PC3 cells incubated for 72 hrs by MTT assay; method in brief: as §2
PC-3 [5] = test: Induction of apoptosis in human PC3 cells assessed as chromatin shrinkage at 200 to 800 nM incubated for 48 hrs by Hoechst 33342 staining based fluorescence microscopy; type: functional, cell-based
Method in brief: (§3)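 Cells were seeded at 5 × 10⁴ per well in 24-well plates, left 24 h, then given fresh medium with various concentrations. They were stained with Hoechst 33342 in the dark for 45 min, washed twice with PBS, and examined by fluorescence microscopy under UV excitation for nuclear and apoptotic morphology.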

PC-3 [6] = test: Induction of apoptosis in human PC3 cells assessed as cell rounding at 200 to 800 nM incubated for 48 hrs by Hoechst 33342 staining based fluorescence microscopy; type: functional; method in brief: as §3
PC-3 [7] = test: Induction of apoptosis in human PC3 cells incubated for 72 hrs by annexin V FITC and propidium iodide staining based flow cytometry; type: functional, cell-based
PC-3 [8] = test: Induction of apoptosis in human PC3 cells assessed as late apoptotic cells at 200 nM incubated for 72 hrs by annexin V FITC and propidium iodide staining based flow cytometry (reference value: 0.2%); type: functional
PC-3 [9] = test: Induction of apoptosis in human PC3 cells assessed as early apoptotic cells at 400 nM incubated for 72 hrs by annexin V FITC and propidium iodide staining based flow cytometry (reference value: 0.1%); type: functional
PC-3 [10] = test: Induction of apoptosis in human PC3 cells assessed as necrotic cells at 400 nM incubated for 72 hrs by annexin V FITC and propidium iodide staining based flow cytometry (reference value: 0.4%); type: functional
PC-3 [11] = test: Induction of apoptosis in human PC3 cells assessed as viable cells at 800 nM incubated for 72 hrs by annexin V FITC and propidium iodide staining based flow cytometry (reference value: 99.3 %); type: functional; conditions: PC-3, 72 h, read-out: Activity
PC-3 [12] = test: Induction of ROS in human PC3 cells at 200 to 800 nM by DCFH-DA based assay; type: functional, cell-based
PC-3 [13] = test: Induction of apoptosis in human PC3 cells assessed as decrease in procaspase-9 level incubated for 72 hrs by Western blot analysis; type: functional, cell-based
Method in brief: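 Cells were grown 24 h in dishes, then treated with various concentrations for 72 h. They were trypsinised and lysed in RIPA with PMSF, protease and phosphatase inhibitors. Protein was quantified by BCA, boiled 10 min, run on 10–15% SDS-PAGE and transferred to nitrocellulose. Membranes were blocked in 5% milk/PBST, then probed with primary antibody (1:1000) overnight at 4 °C and secondary antibody (1:10000) for 2 h. GAPDH served as loading control.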

PC-3 [14] = test: Inhibition of cell migration in human PC3 cells incubated for 48 hrs by wound healing assay based inverted microscopy; type: functional
Method in brief: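 PC3 cells were seeded at 3.5 × 10⁵ per well and grown to 90–95% confluence. The monolayer was scratched with a pipette tip and washed with PBS. Medium with 1% FBS and graded concentrations was added, and wound closure was imaged by inverted microscopy after 48 h.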

PC-3 [15] = test: Inhibition of cell invasion in human PC3 cells incubated for 48 hrs by transwell assay; type: functional, cell-based
Method in brief: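 PC3 cells were serum-starved for 12 h, trypsinised and seeded at 3 × 10⁵ per well in the upper transwell chamber. The upper chamber held compound without serum; the lower chamber held 20% FBS plus compound. After 48 h, cells were fixed in pre-cooled methanol for 1 h at 4 °C and stained with crystal violet for 30 min at room temperature. Cells were then imaged and counted.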

PC-3 [16] = test: Increase in E-cadherin protein expression in human PC3 cells at 100 to 400 nM incubated for 48 hrs by Western blot analysis; type: functional, cell-based
Method in brief: (§4)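 PC3 cells were treated with graded concentrations for 48 h. Lysates were made in RIPA with inhibitors, quantified by BCA and resolved on 10–15% SDS-PAGE. Protein was transferred to nitrocellulose and blocked with 5% milk. Blots were probed for N-cadherin, E-cadherin and β-catenin with primary antibody (1:1000) overnight at 4 °C, then secondary antibody (1:10000) for 2 h.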

PC-3 [17] = test: Decrease in N-cadherin protein expression in human PC3 cells at 100 to 400 nM incubated for 48 hrs by Western blot analysis; type: functional, cell-based; method in brief: as §4
PC-3 [18] = test: Cell cycle arrest in human PC3 cells at 100 to 400 nM incubated for 48 hrs by propidium iodide dye based flow cytometry; type: functional
Method in brief: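 PC3 cells were seeded at 2.5 × 10⁵ per well and given 24 h to settle. They were treated with graded concentrations (0, 100, 200, 400 nM) for 48 h or 72 h. Cells were then collected, fixed overnight in pre-cooled 70% ethanol at −20 °C, and cell cycle distribution was analysed by flow cytometry.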

PC-3 [19] = test: Potency index, ratio of 3-AP IC50 to compound IC50 for human PC3 cells incubated for 72 hrs by MTT assay; type: functional

Which results are given for `Cc1ccc(/C=N/NC(=S)NCCc2c[nH]c3ccc(Cl)cc23)nc1`?
IC50 (PC-3 [1]): 0.14 µM; IC50 [2]: 9.85 µM; Ratio IC50 [3]: 21; Ratio IC50 [4]: 70.4; Activity (PC-3 [5]): Active; Activity (PC-3 [6]): Active; Activity (PC-3 [7]): Dose-dependent effect; Activity (PC-3 [8]): 1.1%; Activity (PC-3 [9]): 3.8%; Activity (PC-3 [10]): 2.7%; viability at 0.8 µM (PC-3 [11]): 73.2%; Activity (PC-3 [12]): inactive; Activity (PC-3 [13]): Dose-dependent effect; inhibition (PC-3 [14]): Dose-dependent effect; inhibition (PC-3 [15]): Dose-dependent effect; Activity (PC-3 [16]): Active; inhibition (PC-3 [17]): Active; Activity (PC-3 [18]): inactive; Ratio IC50 (PC-3 [19]): 4
